Laboratory results from ChEMBL document CHEMBL3286096, “Synthesis, biological evaluation and docking study of 3-aroyl-1-(4-sulfamoylphenyl)thiourea derivatives as 15-lipoxygenase inhibitors” (Eur J Med Chem, 2014).
Activity calls are given as the source filed them. No cut-off for these calls is given here.

System: PC-12
Assay: Neuroprotective activity against H2O2-induced rat differentiated PC12 cell death assessed as increase in cell viability at 5 uM after 24 hrs by MTT assay
Type: functional, cell-based
Conditions: not given
In short: (§1)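 Rat PC12 cells grown in RPMI 1640 with 10% FCS, penicillin and streptomycin, then differentiated by a previously reported protocol. Differentiated cells were pretreated with compound at 1, 5 or 10 for 3 h before H2O2 exposure. Viability was read by MTT 24 h later and expressed relative to the H2O2-treated group.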

With `O=c1c(O)c(-c2ccc(O)c(O)c2)oc2cc(O)cc(O)c12` [QUERCETIN] the Activity was “Active”.

System: PC-12
Assay: Neuroprotective activity against H2O2-induced rat differentiated PC12 cell death assessed as increase in cell viability at 1 to 10 uM after 24 hrs by MTT assay
Type: functional, cell-based
Conditions: not given
In short: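 Rat PC12 cells were grown in RPMI 1640 with 10% FCS plus penicillin/streptomycin, then differentiated by a published protocol. Differentiated cells were pretreated with compound at 1, 5 and 10 for 3 h before H₂O₂ exposure, with quercetin 5 as reference. Viability was measured by MTT after 24 h and expressed relative to the H₂O₂-treated group.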

For `Cc1cccc(C(=O)NC(=S)Nc2ccc(S(N)(=O)=O)cc2)c1`, the Activity was “Active”.

System: not listed separately
Assay: Inhibition of soybean 15-LOX1 by UV spectrophotometric analysis
Design: species or system Glycine max
Conditions: not given

With `NS(=O)(=O)c1ccc(NC(=S)NC(=O)c2ccc([N+](=O)[O-])cc2)cc1` the IC50 was “ND(Insoluble)”.
With `NS(=O)(=O)c1ccc(NC(=S)NC(=O)c2ccc3ccccc3c2)cc1` the IC50 was “Not Active”.

Same assay, conditions: read-out: IC50

Point of comparison: `NS(=O)(=O)c1ccc(NC(=S)NC(=O)c2cc(F)c(F)c(F)c2F)cc1`, IC50 12.6 µM. Against it:
- O=c1c(O)c(-c2ccc(O)c(O)c2)oc2cc(O)cc(O)c12 [QUERCETIN] — within 1.5-fold, 18 µM
- NS(=O)(=O)c1ccc(NC(=S)NC(=O)c2cccc(F)c2)cc1 — within 1.5-fold, 8.7 µM
- COc1ccc(C(=O)NC(=S)Nc2ccc(S(N)(=O)=O)cc2)cc1 — 1.8-fold higher, 22.7 µM
- Cc1ccc(C(=O)NC(=S)Nc2ccc(S(N)(=O)=O)cc2)cc1 — 2.2-fold higher, 28 µM
- NS(=O)(=O)c1ccc(NC(=S)NC(=O)c2cccc(Cl)c2)cc1 — 1.9-fold lower, 6.7 µM
- NS(=O)(=O)c1ccc(NC(=S)NC(=O)c2ccc(Cl)cc2)cc1 — 2-fold higher, 25 µM
- NS(=O)(=O)c1ccc(NC(=S)NC(=O)c2ccccc2Cl)cc1 — within 1.5-fold, 18.7 µM
- NS(=O)(=O)c1ccc(NC(=S)NC(=O)c2ccc(Cl)cc2Cl)cc1 — 1.9-fold higher, 23.6 µM
- NS(=O)(=O)c1ccc(NC(=S)NC(=O)c2ccccc2)cc1 — 2.1-fold lower, 6 µM
- NS(=O)(=O)c1ccc(NC(=S)NC(=O)c2ccco2)cc1 — 3.6-fold higher, 45 µM
- NS(=O)(=O)c1ccc(NC(=S)NC(=O)c2cccs2)cc1 — 2.9-fold higher, 36 µM
- Cc1cccc(C(=O)NC(=S)Nc2ccc(S(N)(=O)=O)cc2)c1 — 7-fold lower, 1.8 µM
- Cc1ccccc1C(=O)NC(=S)Nc1ccc(S(N)(=O)=O)cc1 — 1.6-fold lower, 8.1 µM

System: not listed separately
Assay: Neuroprotective activity against H2O2-induced rat differentiated PC12 cell death assessed as increase in cell viability at 10 uM after 24 hrs by MTT assay
Type: functional, PC-12
Conditions: not given
In short: as §1

With `Cc1cccc(C(=O)NC(=S)Nc2ccc(S(N)(=O)=O)cc2)c1` the Activity was 50%.
